Data taken from ChEMBL document CHEMBL4138168, “Design and synthesis of novel thiobarbituric acid derivatives targeting both wild-type and BRAF-mutated melanoma cells” (Eur J Med Chem, 2018).

Legend:
Assay type in all cases: functional, cell-based
UACC-903 = assay: Cytotoxicity against human UACC-903 cells assessed as cell viability at 25 uM after 48 hrs by MTT assay relative to control; details: UACC-903, 48 h
In short: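 MCF10A normal breast epithelial cells were kept in MEGM mammary epithelial medium; the cancer lines were in DMEM with 10% FBS, 37 °C. OD at 570 nm with 630 nm background, expressed relative to control.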

CHL-1 = assay: Antiproliferative activity against human CHL-1 cells harboring wild type BRAF after 72 hrs by MTT assay; details: CHL-1, 72 h
In short: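 Cells (CHL-1) cultured in DMEM with 10% FBS at 37 °C and treated with compound for 72 h. Viability measured by MTT uptake: 3 h with MTT, DMSO solubilisation, absorbance at 570 nm with 630 nm background subtraction. IC50 taken as the mean of triplicates from at least two independent experiments.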

PANC-1 = assay: Antiproliferative activity against human PANC1 cells after 48 hrs by MTT assay; details: PANC-1, 48 h
In short: (§1)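 3,000 cells per well, grown at 37 °C (DMEM with 10% FBS and penicillin/streptomycin; HCT116 in McCoy's 5A). Cells exposed in triplicate to 0.5–25 μM compound for 48 h. MTT (5 mg/mL PBS stock) added for 3 h, formazan dissolved in DMSO, OD read at 570 nm minus 630 nm background. IC50 from non-linear regression of two independent experiments.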

HCT-116 = assay: Antiproliferative activity against human HCT116 cells after 48 hrs by MTT assay; details: HCT-116, 48 h; in short: as §1
MDA-MB-231 = assay: Antiproliferative activity against ER/PR/HER2 deficient human MDA-MB-231 cells after 48 hrs by MTT assay; details: MDA-MB-231, 48 h; in short: as §1
MCF7 = assay: Antiproliferative activity against human MCF7 cells expressing ER/PR/HER2 after 48 hrs by MTT assay; details: MCF7, 48 h; in short: as §1

| SMILES | IC50 (UACC-903) [µM] | IC50 (CHL-1) [µM] | IC50 (PANC-1) [µM] | IC50 (HCT-116) [µM] | IC50 (MDA-MB-231) [µM] | IC50 (MCF7) [µM] |
| --- | --- | --- | --- | --- | --- | --- |
| CCN1C(=O)C(=C/C=C/c2ccco2)C(=O)N(CC)C1=S | 18.8 | 8.6 | – | – | – | – |
| CCN1C(=O)/C(=C/C=C/c2cccc3ccccc23)C(=O)NC1=S | 23.4 | – | – | – | – | – |
| O=C1NC(=[Se])NC(=O)C1=C/C=C/c1ccccc1 | 13.6 | 9.4 | – | – | – | – |
| O=C1NC(=S)NC(=O)C1=C/C=C/c1cccnc1 | 18.4 | – | – | – | – | – |
| O=C1NC(=S)NC(=O)C1=C/C=C/C=C/c1ccccc1 | 6.5 | – | – | – | – | – |
| CCN1C(=O)\C(=C/C=C/C=C/c2ccco2)C(=O)NC1=S | 7.6 | – | – | – | – | – |
| O=C1NC(=S)NC(=O)C1=C/C=C/c1ccccc1 | 9.1 | 10.6 | – | – | – | – |
| CCN1C(=O)/C(=C\C=C\c2ccccc2)C(=O)NC1=S | 8 | 6.2 | – | – | – | – |
| CCN1C(=O)/C(=C\C=C\c2ccco2)C(=O)NC1=S | 16.2 | 13.9 | – | – | – | – |
| C=CCN1C(=O)/C(=C\C=C\c2ccco2)C(=O)N(CC)C1=S | 14.5 | 18.9 | – | – | – | – |
| CN1C(=O)/C(=C\C=C\c2cccs2)C(=O)NC1=S | 5.5 | 4.7 | 21 | 18.2 | 8.6 | 23.5 |
| O=C1NC(=S)NC(=O)C1=C/C=C/c1cccc2ccccc12 | 4.2 | – | 7.9 | 3.6 | 4.5 | – |
| C=CCN1C(=O)C(=C/C=C/c2ccco2)C(=O)N(CC=C)C1=S | 17.6 | 8 | – | – | – | – |
| C=CCN1C(=O)C(=C/C=C/c2ccccc2)C(=O)N(CC=C)C1=S | 18.1 | 8.1 | – | – | – | – |
| O=C1NC(=[Se])NC(=O)C1=C/C=C/c1cccs1 | 7.8 | 6.3 | – | – | – | – |
| O=C1NC(=[Se])NC(=O)C1=C/C=C/c1ccco1 | 2.3 | 9.7 | – | – | – | – |
| C=CCN1C(=O)/C(=C\C=C\c2cccs2)C(=O)NC1=S | 6.7 | 7.5 | – | – | – | – |
| CCN1C(=O)C(=C/C=C/c2ccccc2)C(=O)N(CC)C1=S | 15.2 | 8.8 | – | – | – | – |
| O=C1NC(=S)NC(=O)C1=C/C=C/c1ccco1 | 8 | 8.5 | 24.4 | 20.1 | 16.5 | 27.9 |
| C=CCN1C(=O)/C(=C\C=C\c2ccccc2)C(=O)N(CC)C1=S | 21 | – | – | – | – | – |
| CCN1C(=O)/C(=C\C=C\c2cccs2)C(=O)NC1=S | 4.6 | – | 20.5 | 8.3 | 8.5 | 24 |
| C=CCN1C(=O)/C(=C\C=C\c2cccs2)C(=O)N(CC)C1=S | 6.1 | – | – | – | – | – |
